Source: PubChem (several laboratories)
Shown are actives, neighbours in structure and some others; about 2.2% of the full set was active somewhere.
IMP-1 inh-1: inhibitors of Pseudomonas aeruginosa IMP-1 metallo-beta-lactamase | inhibition, % at 5.6 µM | purified IMP-1, nitrocefin hydrolysis, epi-absorbance fluorescence | 290,000 compounds, 0.45% hits;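 active = inhibition above the mean plus 3 SD of all compounds in the same screening run, cut at about 4.5% in these data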;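 also: 0% = IMP-1 with DMSO and 100% = DMSO wells lacking enzyme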
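Assay system: purified recombinant IMP-1 beta-lactamase. Input: IMP-1 0.2 nM before substrate addition. Buffer or medium: Zinc- and detergent-supplemented HEPES buffer, pH 7.1. Schedule: 25 °C, 15 min preincubation, 25 min reaction. Signal: Epi-absorbance fluorescence, 480 nm excitation, 530 nm emission. Evaluation: percent inhibition from optical density relative to buffer-blank wells.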
PABP FP inh: PABP-poly(A) binding inhibition. P11940. PABP-poly(A) RNA binding, fluorescence polarization. calls only at 35 µM. 290,000 compounds, 1% hits;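 also: calls also rest on retests at 20 µM and on dose response follow-up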
PABP1 MLLE inh: inhibitors of microRNA-mediated deadenylation, human PABP1 MLLE binding; P11940; AID 588489; 360,000 compounds, 0.36% hits; inhibition, % at 20 µM; GST-MLLE / FITC-PAM2 fluorescence polarization; in the data active = inhibition above about 35%, passing the limit was not always enough;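 also: plate controls were DMSO wells with GST-MLLE for no effect and wells lacking GST-MLLE protein for full effect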
eIF4H inh: inhibitors of RNA binding by human eIF4H | eIF4H fluorescence polarization binding assay | inhibition, % at 35 µM | AID 2012 | Q15056 | 290,000 compounds, 0.94% hits;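 also: calls also rest on retests at 20 µM and on dose response follow-up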
VIM-2 inh: blocks Pseudomonas aeruginosa VIM-2 metallo-beta-lactamase; AID 1527; 290,000 compounds, 0.89% hits; inhibition, % at 5.6 µM; purified VIM-2, nitrocefin hydrolysis, epi-absorbance fluorescence;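 active = inhibition above the mean of all tested compounds plus 3 SD, cutoff set per screening run, cut at about 7.5% in these data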;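 also: red hydrolysis product quenches plate fluorescence so inhibitors raise well fluorescence; 0% = enzyme with DMSO and 100% = DMSO without enzyme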
IMP-1 inh-2: selectivity counter-screen for VIM-2 inhibitors: IMP-1 metallo-beta-lactamase inhibitors; shares compounds with VIM-2 inh; purified IMP-1, nitrocefin hydrolysis, epi-absorbance fluorescence; inhibition, % at 5.6 µM; 1,300 tested, under 10 active; AID 1856;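 also: 0% = enzyme with vehicle and 100% = vehicle without enzyme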
VIM-2 FRET ctr: VIM-2 FRET inhibition, artifact counter-screen. 1,300 compounds, 23% hits. inhibition, % at 5.6 µM. shares compounds with VIM-2 inh. AID 1857. purified VIM-2, CCF2 FRET substrate hydrolysis;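 active = inhibition above the mean of all tested compounds plus 3 SD, cut at about 19% in these data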;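 also: 0% = VIM-2 plus DMSO and 100% = no enzyme wells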
TEM-1 counter-1: selectivity counter-screen for VIM-2 inhibitors: E. coli TEM-1 inhibitors; inhibition, % at 5.6 µM; 1,300 compounds, 3% hits; Purified TEM-1, nitrocefin hydrolysis, epi-absorbance fluorescence; shares compounds with VIM-2 inh;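 active = inhibition above that campaign's mean inhibition plus 3 SD, cut at about 0.46% in these data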;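 also: 0% = TEM-1 with DMSO and 100% = TEM-1 with 100 µM potassium clavulanate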
VIM-2 inh conf: confirmation of P. aeruginosa VIM-2 metallo-beta-lactamase inhibitors. shares compounds with VIM-2 inh. purified VIM-2, nitrocefin hydrolysis, epi-absorbance. inhibition, % at 5.6 µM. 1,300 compounds, 96% hits. AID 2187;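 active = inhibition of the VIM-2 beta-lactamase enzyme above about 11% from the earlier first-round screen, limit read from the data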;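 also: 0% = VIM-2 with DMSO and 100% = buffer wells without enzyme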
VIM-2 inh confirm: VIM-2 inhibition, confirmation assay | shares compounds with IMP-1 inh-1 | purified VIM-2 enzyme, nitrocefin absorbance | inhibition, % at 5.6 µM | 200 compounds, 73% hits; in the data active = inhibition above about 8%;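 also: 0% = enzyme with vehicle and 100% = no enzyme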
TEM-1 counter-2: blocks E. coli TEM-1 beta-lactamase, VIM-2 IMP-1 counter-screen. shares compounds with IMP-1 inh-1. nitrocefin absorbance inhibition. AID 2184. inhibition, % at 5.6 µM. 200 compounds, 50% hits; in the data active = inhibition above about 0.66%
IMP-1 inh conf: confirmation of P. aeruginosa IMP-1 metallo-beta-lactamase inhibitors. shares compounds with IMP-1 inh-1. purified IMP-1 enzyme, absorbance substrate hydrolysis. inhibition, % at 5.6 µM. 200 compounds, 60% hits. AID 2189; in the data active = inhibition above about 4.9%;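 also: 0% = enzyme with vehicle and 100% = vehicle without enzyme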
An asterisk follows results filed as active. Unless noted, no rule for the calls is given here.

`O=C(Cc1ccccc1)Oc1ccccc1N1C(=O)CCC1=O` gave IMP-1 inh-1 -1.3, PABP FP inh inactive, PABP1 MLLE inh -13.8, eIF4H inh 0.9 and VIM-2 inh -4.1.
COC(=O)C1=C(c2ccc(OC)c(OC)c2)C[C@@H]2CC[C@H]1N2C(=O)NCCc1ccccc1 was read as PABP1 MLLE inh -2.0.
CN1CCC(N(C)c2nc(-c3ccccc3)nc3ccccc23)CC1 was read as IMP-1 inh-1 -5.8, PABP FP inh inactive, PABP1 MLLE inh 1.7, eIF4H inh 2.6, VIM-2 inh 21.4*, IMP-1 inh-2 -1.4, VIM-2 FRET ctr -2.6, TEM-1 counter-1 -3.9 and VIM-2 inh conf 32.9*.
For CCN1CCC2(CC1)NC(=O)c1ccccc1O2 the results were IMP-1 inh-1 -2.2, PABP FP inh inactive, PABP1 MLLE inh -2.6, eIF4H inh 6.8 and VIM-2 inh -2.8.
O=P(O)(O)Oc1ccccc1P(=O)(c1ccccc1)c1ccccc1 was read as IMP-1 inh-1 -2.9, PABP FP inh inactive, PABP1 MLLE inh 2.2, eIF4H inh -1.4, VIM-2 inh 16.8*, IMP-1 inh-2 -2.6, VIM-2 FRET ctr 23.1*, TEM-1 counter-1 -3.8 and VIM-2 inh conf 20.6*.
For Cc1cc(OCC(=O)NCC(O)c2ccccc2)c2c3c(c(=O)oc2c1)CCCC3 (centres undefined) the results were IMP-1 inh-1 -3.9, PABP FP inh inactive, PABP1 MLLE inh 1.8, eIF4H inh 26.2 and VIM-2 inh 2.4.
CCOC(=O)C1CCCN(c2ccc([N+](=O)[O-])c3nonc23)C1 (centres undefined) was read as IMP-1 inh-1 26.8*, PABP FP inh inactive, PABP1 MLLE inh inactive, eIF4H inh inconclusive, VIM-2 inh 25.7*, VIM-2 inh confirm 28.2*, TEM-1 counter-2 34.0* and IMP-1 inh conf 22.7*.
`Cc1cc(OCC(=O)NCc2cccnc2)c2c3c(c(=O)oc2c1)CCCC3` gave IMP-1 inh-1 -2.6, PABP FP inh inactive, PABP1 MLLE inh -3.9, eIF4H inh -8.7, VIM-2 inh 32.6*, IMP-1 inh-2 -3.4, VIM-2 FRET ctr -1.6, TEM-1 counter-1 -9.2 and VIM-2 inh conf 39.7*.
